In ChEMBL document CHEMBL2311295 (J Med Chem, 2013):
pIC50: −log10 of the molar value.

Assays:
HCT-116/VM46 = test: Cytotoxicity against vinblastine-resistant human HCT116/VM46 cells after 72 hrs by phosphatase assay; format: functional, cell-based; details: HCT-116/VM46, 72 h
Summary of the method: (§1)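 Cells diluted to 30,000 cells/mL in DMEM with 10% FBS and seeded into 96-well plates (100 μL per well), then grown 24 h at 37 °C under 5% CO2. Test agents were made as 1 mM DMSO stocks with 10-fold serial dilutions and tested at six concentrations over 0–1,000 nM or 0–10,000 nM, in duplicate, for 72 h. Acid phosphatase read-out: substrate in 0.1 M NaOAc pH 5.5 with 0.1% Triton X-100, 15 min at 37 °C, stopped with NaOH, A405. IC50 is the mean of 4–16 determinations.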

HCT-116 = test: Cytotoxicity against human HCT116 cells after 72 hrs by phosphatase assay; format: functional, cell-based; details: HCT-116, 72 h
Summary of the method: as §1, with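 “A405.” for “A405. IC50 is the mean of 4–16 determinations.”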

Row | Compound | pIC50 (HCT-116/VM46) | pIC50 (HCT-116)
1 | CCN(CC)C(=O)N[C@@]1(CC)C[C@H]2CN(CCc3c([nH]c4ccccc34)[C@@](C(=O)OC)(c3cc4c(cc3OC)N(C)[C@H]3[C@@](O)(C(=O)OC)[C@H](OC(C)=O)[C@]5(CC)C=CCN6CC[C@]43[C@@H]65)C2)C1 | 6.35 | 8.17
2 | CC[C@]1(NC(=S)NCCc2ccc(F)cc2)C[C@H]2CN(CCc3c([nH]c4ccccc34)[C@@](C(=O)OC)(c3cc4c(cc3OC)N(C)[C@H]3[C@@](O)(C(=O)OC)[C@H](OC(C)=O)[C@]5(CC)C=CCN6CC[C@]43[C@@H]65)C2)C1 | 6.12 | 7.22
3 | CCCCNC(=O)N[C@@]1(CC)C[C@H]2CN(CCc3c([nH]c4ccccc34)[C@@](C(=O)OC)(c3cc4c(cc3OC)N(C)[C@H]3[C@@](O)(C(=O)OC)[C@H](OC(C)=O)[C@]5(CC)C=CCN6CC[C@]43[C@@H]65)C2)C1 | 6.57 | 8.34
4 | CC[C@]1(NC(=O)Oc2ccc([N+](=O)[O-])cc2)C[C@H]2CN(CCc3c([nH]c4ccccc34)[C@@](C(=O)OC)(c3cc4c(cc3OC)N(C)[C@H]3[C@@](O)(C(=O)OC)[C@H](OC(C)=O)[C@]5(CC)C=CCN6CC[C@]43[C@@H]65)C2)C1 | – | 7.26
5 | CC[C@]1(NC=O)C[C@H]2CN(CCc3c([nH]c4ccccc34)[C@@](C(=O)OC)(c3cc4c(cc3OC)N(C)[C@H]3[C@@](O)(C(=O)OC)[C@H](OC(C)=O)[C@]5(CC)C=CCN6CC[C@]43[C@@H]65)C2)C1 | – | 7.07
6 | CC[C@]1(NC(=O)NCCO)C[C@H]2CN(CCc3c([nH]c4ccccc34)[C@@](C(=O)OC)(c3cc4c(cc3OC)N(C)[C@H]3[C@@](O)(C(=O)OC)[C@H](OC(C)=O)[C@]5(CC)C=CCN6CC[C@]43[C@@H]65)C2)C1 | < 6.00 | 8.06
7 | CC[C@]1(NC(=S)N(C)C)C[C@H]2CN(CCc3c([nH]c4ccccc34)[C@@](C(=O)OC)(c3cc4c(cc3OC)N(C)[C@H]3[C@@](O)(C(=O)OC)[C@H](OC(C)=O)[C@]5(CC)C=CCN6CC[C@]43[C@@H]65)C2)C1 | 6.60 | 8.06
8 | CC[C@]1(NC(=O)OC)C[C@H]2CN(CCc3c([nH]c4ccccc34)[C@@](C(=O)OC)(c3cc4c(cc3OC)N(C)[C@H]3[C@@](O)(C(=O)OC)[C@H](OC(C)=O)[C@]5(CC)C=CCN6CC[C@]43[C@@H]65)C2)C1 | – | 7.12
9 | CC[C@]1(NC(=O)Nc2ccc(C(F)(F)F)cc2)C[C@H]2CN(CCc3c([nH]c4ccccc34)[C@@](C(=O)OC)(c3cc4c(cc3OC)N(C)[C@H]3[C@@](O)(C(=O)OC)[C@H](OC(C)=O)[C@]5(CC)C=CCN6CC[C@]43[C@@H]65)C2)C1 | 6.21 | 8.15
10 | CC[C@]1(SC#N)C[C@H]2CN(CCc3c([nH]c4ccccc34)[C@@](C(=O)OC)(c3cc4c(cc3OC)N(C)[C@H]3[C@@](O)(C(=O)OC)[C@H](OC(C)=O)[C@]5(CC)C=CCN6CC[C@]43[C@@H]65)C2)C1 | – | 6.26
11 | CC[C@]1(NC(=O)NC2CCCCC2)C[C@H]2CN(CCc3c([nH]c4ccccc34)[C@@](C(=O)OC)(c3cc4c(cc3OC)N(C)[C@H]3[C@@](O)(C(=O)OC)[C@H](OC(C)=O)[C@]5(CC)C=CCN6CC[C@]43[C@@H]65)C2)C1 | 6.35 | 8.27
12 | CC[C@@H]1C[C@H]2CN(CCc3c([nH]c4ccccc34)[C@@](C(=O)OC)(c3cc4c(cc3OC)N(C)[C@H]3[C@@](O)(C(=O)OC)[C@H](OC(C)=O)[C@]5(CC)C=CCN6CC[C@]43[C@@H]65)C2)C1 [ROSEAMINE] | – | 7.22
13 | CCNC(=O)N(C)[C@@]1(CC)C[C@H]2CN(CCc3c([nH]c4ccccc34)[C@@](C(=O)OC)(c3cc4c(cc3OC)N(C)[C@H]3[C@@](O)(C(=O)OC)[C@H](OC(C)=O)[C@]5(CC)C=CCN6CC[C@]43[C@@H]65)C2)C1 | 5.07 | 6.28
14 | CC[C@]1(NC(=O)NCc2ccco2)C[C@H]2CN(CCc3c([nH]c4ccccc34)[C@@](C(=O)OC)(c3cc4c(cc3OC)N(C)[C@H]3[C@@](O)(C(=O)OC)[C@H](OC(C)=O)[C@]5(CC)C=CCN6CC[C@]43[C@@H]65)C2)C1 | 6.28 | 8.29
15 | CC[C@]1(NC(=O)Nc2ccc(OC)cc2)C[C@H]2CN(CCc3c([nH]c4ccccc34)[C@@](C(=O)OC)(c3cc4c(cc3OC)N(C)[C@H]3[C@@](O)(C(=O)OC)[C@H](OC(C)=O)[C@]5(CC)C=CCN6CC[C@]43[C@@H]65)C2)C1 | 6.64 | 8.70
16 | CC[C@]1(N=C=S)C[C@H]2CN(CCc3c([nH]c4ccccc34)[C@@](C(=O)OC)(c3cc4c(cc3OC)N(C)[C@H]3[C@@](O)(C(=O)OC)[C@H](OC(C)=O)[C@]5(CC)C=CCN6CC[C@]43[C@@H]65)C2)C1 | – | 6.28

Row | Compound | pIC50 (HCT-116/VM46) | pIC50 (HCT-116)
17 | CC[C@]1(NC(=O)N2CCOCC2)C[C@H]2CN(CCc3c([nH]c4ccccc34)[C@@](C(=O)OC)(c3cc4c(cc3OC)N(C)[C@H]3[C@@](O)(C(=O)OC)[C@H](OC(C)=O)[C@]5(CC)C=CCN6CC[C@]43[C@@H]65)C2)C1 | 6.44 | 8.35
18 | CC[C@]1(NC(=O)NCCc2ccccc2)C[C@H]2CN(CCc3c([nH]c4ccccc34)[C@@](C(=O)OC)(c3cc4c(cc3OC)N(C)[C@H]3[C@@](O)(C(=O)OC)[C@H](OC(C)=O)[C@]5(CC)C=CCN6CC[C@]43[C@@H]65)C2)C1 | 6.23 | 8.20
19 | CC[C@]1(NC(C)=O)C[C@H]2CN(CCc3c([nH]c4ccccc34)[C@@](C(=O)OC)(c3cc4c(cc3OC)N(C)[C@H]3[C@@](O)(C(=O)OC)[C@H](OC(C)=O)[C@]5(CC)C=CCN6CC[C@]43[C@@H]65)C2)C1 | – | 7.05
20 | CC[C@]1(NC(=O)Nc2ccc(F)cc2)C[C@H]2CN(CCc3c([nH]c4ccccc34)[C@@](C(=O)OC)(c3cc4c(cc3OC)N(C)[C@H]3[C@@](O)(C(=O)OC)[C@H](OC(C)=O)[C@]5(CC)C=CCN6CC[C@]43[C@@H]65)C2)C1 | 6.40 | 8.41
21 | CC[C@]1(NC(=O)NCc2ccccc2)C[C@H]2CN(CCc3c([nH]c4ccccc34)[C@@](C(=O)OC)(c3cc4c(cc3OC)N(C)[C@H]3[C@@](O)(C(=O)OC)[C@H](OC(C)=O)[C@]5(CC)C=CCN6CC[C@]43[C@@H]65)C2)C1 | 6.13 | 8.14
22 | CC[C@]1(NC(=S)Nc2ccccc2)C[C@H]2CN(CCc3c([nH]c4ccccc34)[C@@](C(=O)OC)(c3cc4c(cc3OC)N(C)[C@H]3[C@@](O)(C(=O)OC)[C@H](OC(C)=O)[C@]5(CC)C=CCN6CC[C@]43[C@@H]65)C2)C1 | 6.19 | 7.40
23 | CC[C@]1(N)C[C@H]2CN(CCc3c([nH]c4ccccc34)[C@@](C(=O)OC)(c3cc4c(cc3OC)N(C)[C@H]3[C@@](O)(C(=O)OC)[C@H](OC(C)=O)[C@]5(CC)C=CCN6CC[C@]43[C@@H]65)C2)C1 | < 5.00 | 6.22
24 | CC[C@]1(NC(=O)Nc2ccccc2)C[C@H]2CN(CCc3c([nH]c4ccccc34)[C@@](C(=O)OC)(c3cc4c(cc3OC)N(C)[C@H]3[C@@](O)(C(=O)OC)[C@H](OC(C)=O)[C@]5(CC)C=CCN6CC[C@]43[C@@H]65)C2)C1 | 6.41 | 8.29
25 | CC[C@]1(NC(N)=S)C[C@H]2CN(CCc3c([nH]c4ccccc34)[C@@](C(=O)OC)(c3cc4c(cc3OC)N(C)[C@H]3[C@@](O)(C(=O)OC)[C@H](OC(C)=O)[C@]5(CC)C=CCN6CC[C@]43[C@@H]65)C2)C1 | 5.70 | 8.11
26 | CC[C@]1(N=[N+]=[N-])C[C@H]2CN(CCc3c([nH]c4ccccc34)[C@@](C(=O)OC)(c3cc4c(cc3OC)N(C)[C@H]3[C@@](O)(C(=O)OC)[C@H](OC(C)=O)[C@]5(CC)C=CCN6CC[C@]43[C@@H]65)C2)C1 | – | 6.16
27 | CC[C@]1(NC(N)=O)C[C@H]2CN(CCc3c([nH]c4ccccc34)[C@@](C(=O)OC)(c3cc4c(cc3OC)N(C)[C@H]3[C@@](O)(C(=O)OC)[C@H](OC(C)=O)[C@]5(CC)C=CCN6CC[C@]43[C@@H]65)C2)C1 | 5.36 | 8.12
28 | CC[C@]1(NC(=O)NC(C)(C)C)C[C@H]2CN(CCc3c([nH]c4ccccc34)[C@@](C(=O)OC)(c3cc4c(cc3OC)N(C)[C@H]3[C@@](O)(C(=O)OC)[C@H](OC(C)=O)[C@]5(CC)C=CCN6CC[C@]43[C@@H]65)C2)C1 | 6.17 | 7.70
29 | CC[C@]12C=CCN3CC[C@@]4(c5cc([C@@]6(C(=O)OC)C[C@@H]7CN(CCc8c6[nH]c6ccccc86)C[C@@](CC)(N(C)C)C7)c(OC)cc5N(C)[C@H]4[C@@](O)(C(=O)OC)[C@@H]1OC(C)=O)[C@@H]32 | < 5.00 | 6.01
30 | CC[C@]1(NC(=O)Nc2ccc(C)cc2)C[C@H]2CN(CCc3c([nH]c4ccccc34)[C@@](C(=O)OC)(c3cc4c(cc3OC)N(C)[C@H]3[C@@](O)(C(=O)OC)[C@H](OC(C)=O)[C@]5(CC)C=CCN6CC[C@]43[C@@H]65)C2)C1 | 6.48 | 8.32
31 | CC[C@]1(NC(=O)NCc2ccccn2)C[C@H]2CN(CCc3c([nH]c4ccccc34)[C@@](C(=O)OC)(c3cc4c(cc3OC)N(C)[C@H]3[C@@](O)(C(=O)OC)[C@H](OC(C)=O)[C@]5(CC)C=CCN6CC[C@]43[C@@H]65)C2)C1 | 6.17 | 8.25
